{
  "source": "ChEMBL document CHEMBL1765022",
  "about": "“Synthesis and biological evaluation of tetracyclic thienopyridones as antibacterial and antitumor agents” (Bioorg Med Chem, 2011)",
  "data": [
    {"test_system": "Haemophilus influenzae", "assay": "Antimicrobial activity against Haemophilus influenzae ATCC 19418 by broth dilution method", "format": "functional", "in_short": "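H. influenzae was grown in Haemophilus Test Medium using twofold serial broth dilution. […] Drug-free, DMSO-only and organism-free control tubes were included. Triplicates, with at least three independent experiments.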", "units": {"MIC": "µg/mL"}, "values": [
      {"smiles": "C[C@H]1COc2c(N3CCN(C)CC3)c(F)cc3c(=O)c(C(=O)O)cn1c23.C[C@H]1COc2c(N3CCN(C)CC3)c(F)cc3c(=O)c(C(=O)O)cn1c23.O", "note": "[LEVOFLOXACIN]", "MIC": 0.15}
    ]},
    {"test_system": "Staphylococcus aureus", "assay": "Antimicrobial activity against quinilone-pencillin-resistant Staphylococcus aureus isolate SAR 4790 by broth dilution method", "format": "functional", "in_short": "(§1)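 Twofold serial broth dilution in Mueller Hinton Broth. […] Drug-free tubes, DMSO-only tubes and organism-free tubes served as growth, solvent and sterility controls. Three replicates per organism, at least three independent experiments.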", "units": {"MIC": "µg/mL"}, "values": [
      {"smiles": "C[C@H]1COc2c(N3CCN(C)CC3)c(F)cc3c(=O)c(C(=O)O)cn1c23.C[C@H]1COc2c(N3CCN(C)CC3)c(F)cc3c(=O)c(C(=O)O)cn1c23.O", "note": "[LEVOFLOXACIN]", "MIC": 100}
    ]},
    {"test_system": "Escherichia coli", "assay": "Antimicrobial activity against quinilone-pencillin-resistant Escherichia coli clinical isolate by broth dilution method", "format": "functional", "units": {"MIC": "µg/mL"}, "values": [
      {"smiles": "C[C@H]1COc2c(N3CCN(C)CC3)c(F)cc3c(=O)c(C(=O)O)cn1c23.C[C@H]1COc2c(N3CCN(C)CC3)c(F)cc3c(=O)c(C(=O)O)cn1c23.O", "note": "[LEVOFLOXACIN]", "MIC": 25}
    ]},
    {"test_system": "not listed separately", "assay": "Antimicrobial activity against Bacillus thuringiensis var.kurstaki BGSC 4D1 by broth dilution method", "format": "functional, Bacillus thuringiensis serovar kurstaki", "in_short": "(§2)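 Twofold serial broth dilution in Mueller Hinton Broth. […] Growth (drug-free), DMSO solvent and organism-free sterility tubes were included. Three replicates per organism, at least three independent experiments.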", "units": {"MIC": "µg/mL"}, "values": [
      {"smiles": "C[C@H]1COc2c(N3CCN(C)CC3)c(F)cc3c(=O)c(C(=O)O)cn1c23.C[C@H]1COc2c(N3CCN(C)CC3)c(F)cc3c(=O)c(C(=O)O)cn1c23.O", "note": "[LEVOFLOXACIN]", "MIC": 0.07}
    ]},
    {"test_system": "Acinetobacter baumannii", "assay": "Antimicrobial activity against quinilone-pencillin-resistant Acinetobacter baumannii clinical isolate by broth dilution method", "format": "functional", "units": {"MIC": "µg/mL"}, "values": [
      {"smiles": "C[C@H]1COc2c(N3CCN(C)CC3)c(F)cc3c(=O)c(C(=O)O)cn1c23.C[C@H]1COc2c(N3CCN(C)CC3)c(F)cc3c(=O)c(C(=O)O)cn1c23.O", "note": "[LEVOFLOXACIN]", "MIC": "> 100"}
    ]},
    {"test_system": "Bacillus subtilis", "assay": "Antimicrobial activity against Bacillus subtilis ATCC 6633 by broth dilution method", "format": "functional", "in_short": "as §2", "units": {"MIC": "µg/mL"}, "values": [
      {"smiles": "C[C@H]1COc2c(N3CCN(C)CC3)c(F)cc3c(=O)c(C(=O)O)cn1c23.C[C@H]1COc2c(N3CCN(C)CC3)c(F)cc3c(=O)c(C(=O)O)cn1c23.O", "note": "[LEVOFLOXACIN]", "MIC": 0.03}
    ]},
    {"test_system": "Staphylococcus epidermidis", "assay": "Antimicrobial activity against Staphylococcus epidermidis ATCC 12228 by broth dilution method", "format": "functional", "in_short": "as §2", "units": {"MIC": "µg/mL"}, "values": [
      {"smiles": "C[C@H]1COc2c(N3CCN(C)CC3)c(F)cc3c(=O)c(C(=O)O)cn1c23.C[C@H]1COc2c(N3CCN(C)CC3)c(F)cc3c(=O)c(C(=O)O)cn1c23.O", "note": "[LEVOFLOXACIN]", "MIC": 0.15}
    ]},
    {"test_system": "Pseudomonas aeruginosa", "assay": "Antimicrobial activity against Pseudomonas aeruginosa ATCC 9027 by broth dilution method", "format": "functional", "in_short": "as §2", "units": {"MIC": "µg/mL"}, "values": [
      {"smiles": "C[C@H]1COc2c(N3CCN(C)CC3)c(F)cc3c(=O)c(C(=O)O)cn1c23.C[C@H]1COc2c(N3CCN(C)CC3)c(F)cc3c(=O)c(C(=O)O)cn1c23.O", "note": "[LEVOFLOXACIN]", "MIC": 0.3}
    ]},
    {"test_system": "Staphylococcus aureus", "assay": "Antimicrobial activity against Staphylococcus aureus ATCC 6538 by broth dilution method", "format": "functional", "in_short": "as §2", "units": {"MIC": "µg/mL"}, "values": [
      {"smiles": "C[C@H]1COc2c(N3CCN(C)CC3)c(F)cc3c(=O)c(C(=O)O)cn1c23.C[C@H]1COc2c(N3CCN(C)CC3)c(F)cc3c(=O)c(C(=O)O)cn1c23.O", "note": "[LEVOFLOXACIN]", "MIC": 0.07}
    ]},
    {"test_system": "Aspergillus niger", "assay": "Antimicrobial activity against Aspergillus niger ATCC 6275 by broth dilution method", "format": "functional", "in_short": "(§3)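 Fungi were tested by twofold serial broth dilution in Sabouraud Dextrose Broth. Inoculum was 1x10³ CFU/mL, with 48 h at 30 °C before MIC determination. Growth, DMSO solvent and sterility controls were included. Three replicates per organism, at least three independent experiments.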", "units": {"MIC": "µg/mL"}, "values": [
      {"smiles": "Clc1ccc(COC(Cn2ccnc2)c2ccc(Cl)cc2Cl)c(Cl)c1", "note": "(stereo unspecified) [MICONAZOLE]", "MIC": 3},
      {"smiles": "C[C@H]1COc2c(N3CCN(C)CC3)c(F)cc3c(=O)c(C(=O)O)cn1c23.C[C@H]1COc2c(N3CCN(C)CC3)c(F)cc3c(=O)c(C(=O)O)cn1c23.O", "note": "[LEVOFLOXACIN]", "MIC": "> 100"}
    ]},
    {"test_system": "Acinetobacter baumannii", "assay": "Antimicrobial activity against Acinetobacter baumannii ATCC 19606 by broth dilution method", "format": "functional", "in_short": "as §2", "units": {"MIC": "µg/mL"}, "values": [
      {"smiles": "C[C@H]1COc2c(N3CCN(C)CC3)c(F)cc3c(=O)c(C(=O)O)cn1c23.C[C@H]1COc2c(N3CCN(C)CC3)c(F)cc3c(=O)c(C(=O)O)cn1c23.O", "note": "[LEVOFLOXACIN]", "MIC": 0.15}
    ]},
    {"test_system": "Bacillus cereus", "assay": "Antimicrobial activity against Bacillus cereus ATCC 11778 by broth dilution method", "format": "functional", "in_short": "as §2", "units": {"MIC": "µg/mL"}, "values": [
      {"smiles": "C[C@H]1COc2c(N3CCN(C)CC3)c(F)cc3c(=O)c(C(=O)O)cn1c23.C[C@H]1COc2c(N3CCN(C)CC3)c(F)cc3c(=O)c(C(=O)O)cn1c23.O", "note": "[LEVOFLOXACIN]", "MIC": 0.15}
    ]},
    {"test_system": "NHDF", "assay": "Antitumor activity against human NHDF cells after 72 hrs by MTT assay", "format": "functional, cell-based", "in_short": "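Cells were kept at 37 °C in 5% CO₂, in medium with 2 mM glutamine and 10% FBS; HuDe fibroblasts were grown in DMEM. Compounds were freshly dissolved in DMSO (final ≤0.1% v/v; controls received equal solvent) and applied at 0.1–20 µM for 72 h. Viability was read by MTT. IC₅₀ was extrapolated from Hill-fitted dose–response curves, from at least three independent experiments.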", "units": {"IC50": "µM"}, "values": [
      {"smiles": "Cc1c2ccncc2c(C)c2c1[nH]c1ccccc12", "note": "[ELLIPTECINE]", "IC50": "> 10"}
    ]},
    {"test_system": "Saccharomyces cerevisiae", "assay": "Antimicrobial activity against Saccharomyces cerevisiae ATCC 9763 by broth dilution method", "format": "functional", "in_short": "as §3", "units": {"MIC": "µg/mL"}, "values": [
      {"smiles": "Clc1ccc(COC(Cn2ccnc2)c2ccc(Cl)cc2Cl)c(Cl)c1", "note": "(stereo unspecified) [MICONAZOLE]", "MIC": 12},
      {"smiles": "C[C@H]1COc2c(N3CCN(C)CC3)c(F)cc3c(=O)c(C(=O)O)cn1c23.C[C@H]1COc2c(N3CCN(C)CC3)c(F)cc3c(=O)c(C(=O)O)cn1c23.O", "note": "[LEVOFLOXACIN]", "MIC": "> 100"}
    ]},
    {"test_system": "Candida tropicalis", "assay": "Antimicrobial activity against Candida tropicalis ATCC 1369 by broth dilution method", "format": "functional", "in_short": "as §3", "units": {"MIC": "µg/mL"}, "values": [
      {"smiles": "Clc1ccc(COC(Cn2ccnc2)c2ccc(Cl)cc2Cl)c(Cl)c1", "note": "(stereo unspecified) [MICONAZOLE]", "MIC": 6},
      {"smiles": "C[C@H]1COc2c(N3CCN(C)CC3)c(F)cc3c(=O)c(C(=O)O)cn1c23.C[C@H]1COc2c(N3CCN(C)CC3)c(F)cc3c(=O)c(C(=O)O)cn1c23.O", "note": "[LEVOFLOXACIN]", "MIC": "> 100"}
    ]},
    {"test_system": "Staphylococcus epidermidis", "assay": "Antimicrobial activity against quinilone-pencillin-resistant Staphylococcus epidermidis clinical isolate by broth dilution method", "format": "functional", "units": {"MIC": "µg/mL"}, "values": [
      {"smiles": "C[C@H]1COc2c(N3CCN(C)CC3)c(F)cc3c(=O)c(C(=O)O)cn1c23.C[C@H]1COc2c(N3CCN(C)CC3)c(F)cc3c(=O)c(C(=O)O)cn1c23.O", "note": "[LEVOFLOXACIN]", "MIC": "> 100"}
    ]},
    {"test_system": "Priestia megaterium", "assay": "Antimicrobial activity against Bacillus megaterium ATCC 19213 by broth dilution method", "format": "functional", "in_short": "as §2", "units": {"MIC": "µg/mL"}, "values": [
      {"smiles": "C[C@H]1COc2c(N3CCN(C)CC3)c(F)cc3c(=O)c(C(=O)O)cn1c23.C[C@H]1COc2c(N3CCN(C)CC3)c(F)cc3c(=O)c(C(=O)O)cn1c23.O", "note": "[LEVOFLOXACIN]", "MIC": 0.03}
    ]},
    {"test_system": "Staphylococcus aureus", "assay": "Antimicrobial activity against quinilone-pencillin-resistant Staphylococcus aureus isolate SAR 72 by broth dilution method", "format": "functional", "in_short": "as §1", "units": {"MIC": "µg/mL"}, "values": [
      {"smiles": "C[C@H]1COc2c(N3CCN(C)CC3)c(F)cc3c(=O)c(C(=O)O)cn1c23.C[C@H]1COc2c(N3CCN(C)CC3)c(F)cc3c(=O)c(C(=O)O)cn1c23.O", "note": "[LEVOFLOXACIN]", "MIC": 25}
    ]}
  ]
}
